The results in this text go back to PubChem BioAssay.

The nature of assay [1]: OD615 S. cerevisiae growth inhibition, permissive medium, pilot counter-assay, permissive growth control for S. cerevisiae lifespan shortening project (AID 705;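 active = growth inhibition above 25% in both replicates, a cutoff set 3 SD above the mean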). As to conditions: OD615, 24 h, at 10 µM, active compounds read high. Put shortly:
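Material: engineered DeaD yeast; compound dosing: one dose 10 µM, DMSO 0.25% final; measure: yeast growth inhibition indicated by reduced 24 h OD615; detection: OD615 turbidity read; incubation: cells pre-grown 4 h, then 24 h compound exposure, 30 °C humidified; medium: permissive synthetic complete medium with raffinose and galactose carbon sources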

Assay [2] can be described thus: Restrictive medium S. cerevisiae growth inhibition, OD615, pilot screen of yeast lifespan reduction project, restrictive growth control (AID 706;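 active = growth inhibition above a set limit, 3 SD over mean compound inhibition, in both replicates, cut at about 43% in these data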;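 note: modified DeaD lifespan yeast strain shifted to restrictive glucose medium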). As to conditions: OD615, 48 h, at 10 µM, active compounds read high. The method in brief:
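material = engineered S. cerevisiae DeaD strain | medium = glucose-based CSMM-D restrictive medium | times = 4 h pre-incubation, 48 h exposure at 30 °C | technique = OD615 absorbance reading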

The nature of assay [3]: viability gain of MRP-1-high H69AR cells under doxorubicin, pilot screen, MRP-1 activator project, CellTiter-Glo, duplicate (AID 807;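 active = viability increase at or above a cutoff of the median across tested compounds plus 3 SD, cut at about 8.5% in these data, passing the limit was not always enough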;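 note: compound pretreatment 18-22 h then 72 h combined with doxorubicin; 0% = doxorubicin alone and 100% = vehicle without doxorubicin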). As to conditions: H69AR viability with doxorubicin, CellTiter-Glo luminescence; at 10 µM; active compounds read high.
The nature of assay [4]: growth suppression of beta-catenin knockout HCT116, pilot screen, human colon tumor cells (AID 823;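 active = cell viability at or below a set limit in both duplicate runs, the limit being the all-compound median minus 4 SD, cut at about 23% in these data, passing the limit was not always enough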;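 note: 0% = wells killed by 20 µM Hyamine and 100% = untreated DMSO cell wells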). As to conditions: CellTiter-Glo, 60 h, at 10 µM, active compounds read low. A general note: ATP-based viability assays read luminescence as a measure of living cells.
Assay [5] can be described thus: growth suppression of PTEN-deleted HCT116, pilot screen, cell-based, HCT116 clonal line, CellTiter-Glo (AID 824;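 active = viability at or below 27.92% in each of two runs, the all-compound median minus 4 SD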;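 note: 0% = 20 µM Hyamine control and 100% = vehicle cell control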). Conditions: 60 h, at 10 µM, active compounds read low.
Assay [6] in a line: inhibitors of the yeast RAM network, pilot screen, dse1pr::URA3 reporter, 5-FOA selection (AID 869).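 Note: 0% = DMSO wells with no growth and 100% = 10 µM 1-NA-PP1 with full growth; RAM network block rescues cells from 5-FOA so hits raise OD615 growth.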 Conditions: S. cerevisiae dse1pr::URA3 5-FOA growth, OD615, 2 d; at 10 µM; active compounds read high; strain carries analog-sensitive mutant Cbk1 kinase.
A short description of assay [7]: RAM signaling pathway blockade in yeast – S. cerevisiae, Pdr1DBD-CYC8 efflux-inhibited sensitized strain, primary screen (AID 1298;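 active = RAM network inhibition above 8.4% in each of two replicates, 3 SD over the compound average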;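 note: 0% = DMSO untreated cells without growth and 100% = 10 µM 1-NA-PP1 full growth; higher means more yeast growth rescued from 5-FOA killing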). Conditions: S. cerevisiae cbk1-as DSE1-URA3 strain, 5-FOA growth OD615, 2 d; at 50 µM; active compounds read high.

The viability is a read-out of living cells in per cent, often relative to untreated cells. Usually inhibition stands for the relative decrease from the control value, in per cent.

Unmarked numbers belong to inactive results. Records with an inconclusive call do not appear. Calls of active or inactive are those of the source.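 Rule for the calls, unless noted: active = inhibition over a set limit, the all-compound mean plus 3 SD, in both replicate runs; inconclusive = over that limit in just one replicate run; inactive = at or under that limit in both runs.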

Consider `CCc1cccc(NC(=O)CCS(=O)(=O)c2cccc3nonc23)c1`, for which the results for the growth inhibition in assay [1] and in assay [2] were 0.64% and -9.32%, respectively. The viability increase in assay [3] was -1.95%. In addition, the results for the viability in assay [4] and in assay [5] were 93.8% and 95.3%, respectively. For the same compound, the inhibition in assay [6] was 0.47%. Also, the RAM network inhibition in assay [7] was 2.79%.

For `CN1C(=O)CS(=O)c2ccc(C(=O)NCCC3=CCCCC3)cc21` (stereo not drawn), the growth inhibition in assay [1] is 0.135%; in assay [2], 0.3%. Further, the viability increase in assay [3] is -2.35%. Moreover, the viability in assay [4] is 81.3%; in assay [5], 85%. The inhibition in assay [6] is 0.265%. Moreover, the RAM network inhibition in assay [7] was 2.98%.

`CCOc1ccc(-n2c(Cc3cc(=O)[nH]c(=O)[nH]3)nnc2SC(C)C(=O)OC)cc1` (stereo not drawn): the growth inhibition is -4.41% in assay [1] and 2.84% in assay [2]. Besides, the viability increase in assay [3] is 0.2%. The values for the viability in assay [4] and in assay [5] were 101% and 103%, respectively. In addition, the inhibition in assay [6] was 0.31%. Besides, in assay [7], the RAM network inhibition is 3.49%.

On to `CSc1nnc(NC(=O)c2cc3ccccc3oc2=O)s1`, for which the values for the growth inhibition in assay [1] and in assay [2] were -6.82% and -6.74%, respectively. Also, the viability increase in assay [3] is -2.29%. Further, the viability in assay [4] is 93.8%; in assay [5] it was 95.5%. Besides, the inhibition in assay [6] is 1.24%. The RAM network inhibition in assay [7] was 4.01%.

With `O=C(c1cnn2c(C(F)(F)F)cc(-c3ccccc3)nc12)N1CCOCC1`, the growth inhibition in assay [1] was -14.6%; in assay [2] it was -10%. Further, the viability increase in assay [3] was -2.81%. Further, the results for the viability in assay [4] and in assay [5] were 103% and 99.8%, respectively. In addition, in assay [6], the inhibition is 0.505%. Also, in assay [7], the RAM network inhibition is -1.1%.

Take `CCOC(=O)c1ccccc1NC(=O)C1COc2ccccc2O1` (stereo not drawn): the growth inhibition was -25.8% in assay [1] and -30.7% in assay [2]. Further, the viability increase in assay [3] was 4.16%. For the same compound, the viability in assay [4] was 83.2%; in assay [5], 87.8%. Moreover, in assay [6], the inhibition was 1.09%. For the same compound, the RAM network inhibition in assay [7] is 4.22%.

As for `CCOC(=O)C1=C(N)OC2=C(C(=O)CCC2)C1c1cccs1` (stereo not drawn), the values for the growth inhibition in assay [1] and in assay [2] were -0.655% and 5.78%, respectively. Also, in assay [3], the viability increase was 0.3%. The results for the viability in assay [4] and in assay [5] were 108% and 104%, respectively. In addition, the inhibition in assay [6] was 0.345%. In addition, the RAM network inhibition in assay [7] is 2.67%.

Regarding `Cc1cc2ncn(C3CC(=O)N(Cc4ccc(N5CCCC5=O)cc4)C3=O)c2cc1C` (stereo not drawn), the values for the growth inhibition in assay [1] and in assay [2] were -7.9% and 13.8%, respectively. In assay [3], the viability increase is -0.37%. In addition, the values for the viability in assay [4] and in assay [5] were 97.9% and 98.5%, respectively. Moreover, the inhibition in assay [6] is 0.14%. Moreover, the RAM network inhibition in assay [7] was 1.48%.

On to `COCCOC(=O)c1[nH]c2c(c1C)C(=O)CC(c1cc(OC)ccc1OC)C2` (stereo not drawn), for which the results for the growth inhibition in assay [1] and in assay [2] were -16.8% and -12.3%, respectively. Moreover, in assay [3], the viability increase was -6.01%. Moreover, the viability was 38.6% in assay [4] and 34.5% in assay [5]. Further, in assay [6], the inhibition is 2.09%. Besides, the RAM network inhibition in assay [7] was 9.43%.

For the compound `CCCCn1c(=NC(=O)c2cccnc2)c(C(=O)OCC)cc2c(=O)n3ccccc3nc21`, the figures for the growth inhibition in assay [1] and in assay [2] were -19.8% and -15%, respectively. The viability increase in assay [3] was -4.72%. Moreover, the viability was 84.2% in assay [4] and 88.1% in assay [5]. In addition, the inhibition in assay [6] was 0.685%. The RAM network inhibition in assay [7] was 7.68%.

As to `CCN1C(=O)c2cccc3c(N)ccc1c23`, the growth inhibition in assay [1] is -0.755%; in assay [2], -11%. Besides, the viability increase in assay [3] was -5.55%. In addition, the viability in assay [4] was 74.2%; in assay [5], 68.3%. In addition, the inhibition in assay [6] was 0%. Moreover, in assay [7], the RAM network inhibition was 1.92%.

Consider `CC(=O)Nn1cc2c(c1-c1ccccc1)c(=O)n(C)c(=O)n2C`, for which the growth inhibition was -10% in assay [1] and -3.13% in assay [2]. Moreover, the viability increase in assay [3] is 1.16%. For the same compound, the results for the viability in assay [4] and in assay [5] were 93% and 87.2%, respectively. The inhibition in assay [6] was 1.5%. For the same compound, in assay [7], the RAM network inhibition was 3.01%.

`FC(F)Sc1ccc(Nc2ncnc3nc[nH]c23)cc1`: the growth inhibition in assay [1] is 16.9%; in assay [2] it was 57.8% (active). For the same compound, in assay [3], the viability increase is -1.54%. For the same compound, the viability was 92.8% in assay [4] and 90.5% in assay [5]. The inhibition in assay [6] is 1.23%. Moreover, the RAM network inhibition in assay [7] was 4.41%.

Take `CC(C)(C)NC(=O)CSc1nc(O)cc(=O)n1-c1ccccc1F`: the values for the growth inhibition in assay [1] and in assay [2] were -5.45% and -3.51%, respectively. Moreover, the viability increase in assay [3] was -0.7%. Besides, the viability in assay [4] is 95.5%; in assay [5], 101%. Also, the inhibition in assay [6] was 0.91%. In assay [7], the RAM network inhibition is 1.87%.

For the compound `Cc1ccc(S(=O)(=O)NCc2nc3ccccc3[nH]2)cc1`, the growth inhibition in assay [1] was -4.75%; in assay [2], 4.05%. The viability increase in assay [3] is 1.61%. Further, the figures for the viability in assay [4] and in assay [5] were 98.7% and 97.8%, respectively. Besides, the inhibition in assay [6] was 2.42%. The RAM network inhibition in assay [7] is 1.58%.

For the compound `CCCOC(=O)c1ccc(NC(=O)c2ccoc2C)cc1`, the growth inhibition in assay [1] was -3.79%; in assay [2], 1.33%. In addition, the viability increase in assay [3] is 0.94%. For the same compound, the viability in assay [4] was 75.5%; in assay [5], 78%. The inhibition in assay [6] was 2.72%. The RAM network inhibition in assay [7] was 4.37%.

Consider `Cc1ccc(Cn2ccc(NC(=O)c3cc(C(C)C)on3)n2)cc1`, for which the growth inhibition in assay [1] is -13.5%; in assay [2], 5.14%. Further, the viability increase in assay [3] was 0.94%. Also, the viability was 97.1% in assay [4] and 95.1% in assay [5]. In assay [6], the inhibition was 1.97%. Further, the RAM network inhibition in assay [7] was 4.18%.

For the compound `COc1ccc(N(CC(=O)Nc2cccc(SC)c2)S(C)(=O)=O)cc1Cl`, the growth inhibition in assay [1] is -4.88%; in assay [2] it was -9.05%. Besides, in assay [3], the viability increase is -6.18%. For the same compound, the viability is 77.7% in assay [4] and 80.6% in assay [5]. Also, in assay [6], the inhibition was 0.975%. Moreover, in assay [7], the RAM network inhibition is 3.03%.

In the case of `COc1ccc(CNC(=O)CCS(=O)(=O)c2cccc3nonc23)cc1`, the values for the growth inhibition in assay [1] and in assay [2] were -4.22% and -26.3%, respectively. Further, the viability increase in assay [3] is -2.89%. Besides, the figures for the viability in assay [4] and in assay [5] were 95.8% and 100%, respectively. Moreover, the inhibition in assay [6] is 1.94%. Besides, the RAM network inhibition in assay [7] is 6.09%.

`CCOC(=O)Cc1cnc(NC(=O)c2ccccc2)s1`: the growth inhibition is 6.17% in assay [1] and 5.05% in assay [2]. For the same compound, the viability increase in assay [3] is -1.51%. For the same compound, the values for the viability in assay [4] and in assay [5] were 92.3% and 89.6%, respectively. In assay [6], the inhibition was 0.365%. In addition, the RAM network inhibition in assay [7] was 2.27%.

As for `COC(=O)c1ccc(OCC(O)CN2CCC(C)CC2)cc1` (stereo not drawn), the results for the growth inhibition in assay [1] and in assay [2] were -2.79% and -3.85%, respectively. Moreover, in assay [3], the viability increase was -2.26%. For the same compound, the viability in assay [4] is 92.3%; in assay [5] it was 94.1%. Also, the inhibition in assay [6] is 0.835%. Besides, the RAM network inhibition in assay [7] is 4.68%.

Regarding `CCc1ccc(-n2c(O)cnc2Nc2nc(C)cc(C)n2)cc1`, the values for the growth inhibition in assay [1] and in assay [2] were -7.38% and -12.2%, respectively. Further, the viability increase in assay [3] was 1.61%. Moreover, the viability in assay [4] and in assay [5] was 103% in each case. The inhibition in assay [6] was 0.325%. Besides, the RAM network inhibition in assay [7] is 3.23%.

As for `CCC(C)(C(=O)NC1CCCCC1)N(Cc1ccco1)C(=O)CC1NC(=O)NC1=O` (stereo not drawn), the results for the growth inhibition in assay [1] and in assay [2] were -7.46% and -7.12%, respectively. The viability increase in assay [3] is -3.95%. In addition, the viability in assay [4] was 97%; in assay [5], 94.9%. Besides, in assay [6], the inhibition was 1.58%. In addition, in assay [7], the RAM network inhibition was 1.8%.

Turning to `CC1Cc2nc(SCC(=O)Nc3ccc4c(c3)OCO4)n(CCc3ccccc3)c(=O)c2S1` (stereo not drawn), the figures for the growth inhibition in assay [1] and in assay [2] were -14% and -23.8%, respectively. In addition, in assay [3], the viability increase was -2.89%. Also, the results for the viability in assay [4] and in assay [5] were 94.4% and 87.1%, respectively. Also, the inhibition in assay [6] was 2.35%. The RAM network inhibition in assay [7] was 7.17%.
